Measured values taken from ChEMBL document CHEMBL1154975, “Selective inducible microsomal prostaglandin E(2) synthase-1 (mPGES-1) inhibitors derived from an oxicam template” (Bioorg Med Chem Lett, 2010).

biological target: T1, Prostaglandin E synthase (Homo sapiens, UniProt O14684); test: Inhibition of human mPGES1 assessed as PGE2 level after 41 sec by ELISA; settings: not given
T1 sequence (O14684 whole entry): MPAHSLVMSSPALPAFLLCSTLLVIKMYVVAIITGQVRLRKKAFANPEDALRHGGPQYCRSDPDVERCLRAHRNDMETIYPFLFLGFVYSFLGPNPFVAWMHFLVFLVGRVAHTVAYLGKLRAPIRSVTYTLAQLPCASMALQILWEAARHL
Method in brief: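 Enzyme in 100 mM potassium phosphate pH 6.2 with 2.5 mM glutathione, compound added in DMSO. Reaction started with PGH2 (final 2 µM), stopped with 2.5 mM FeCl2, diluted 120-fold into ELISA buffer. PGE2 by ELISA against a standard curve. % control set between reference-inhibited and enzyme-only controls; IC50 by 4-parameter log fit of duplicate data.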

Going from COc1ccc2c(c1)C(O)=C(C(=O)Nc1ccc(-c3ccc(Cl)c(Cl)c3)cc1)NS2(=O)=O to COc1ccc2c(c1)S(=O)(=O)NC(C(=O)Nc1ccc(-c3ccc(Cl)c(Cl)c3)cc1)=C2O, the IC50 rises from 0.69 µM to 3.05 µM (4.4-fold). The first is the more potent here.

First: O=C(Nc1ccc(Nc2ccc(Cl)cc2)cc1)C1=C(O)c2ccccc2S(=O)(=O)N1
Second: O=C(Nc1ccc(-c2ccc(Cl)cc2Cl)cc1)C1=C(O)c2ccccc2S(=O)(=O)N1
The IC50 of the first is 3.5-fold higher: 0.15 µM for the first, 0.043 µM for the second.

Going from CN1C(C(=O)Nc2ccc(-c3ccc(Cl)c(Cl)c3)cc2)=C(O)c2ccccc2S1(=O)=O to O=C(Nc1ccc(-c2ccc(Cl)c(Cl)c2)cc1)C1=C(O)c2ccccc2S(=O)(=O)N1, the IC50 falls from 0.28 µM to 0.016 µM (18-fold).

Going from O=C(CNS(=O)(=O)c1ccccc1C(=O)O)Nc1ccc(-c2ccc(Cl)c(Cl)c2)cc1 to O=C(Nc1ccc(-c2ccc(Cl)c(Cl)c2)cc1)C1=C(O)c2cc(O)ccc2S(=O)(=O)N1, the IC50 falls from 5.76 µM to 0.098 µM (59-fold). The second is the more potent here.

First: O=C(Nc1ccc(-c2ccc(Cl)c(Cl)c2)nc1)C1=C(O)c2ccccc2S(=O)(=O)N1
Second: O=C(Nc1ccc(-c2ccc(Cl)cc2Cl)cn1)C1=C(O)c2ccccc2S(=O)(=O)N1
The IC50 of the first is 73-fold lower: 0.16 µM for the first, 11.7 µM for the second. The first is the more potent here.

First: O=C(Nc1ccc(-c2ccccc2)cc1)C1=C(O)c2ccccc2S(=O)(=O)N1
Second: Cc1ccc(-c2ccc(NC(=O)C3=C(O)c4ccccc4S(=O)(=O)N3)cc2)cc1C
The IC50 of the first is higher: 3.13 µM for the first, under 0.026 µM for the second. The second is the more potent here.

Compared with COc1ccc(-c2ccc(NC(=O)C3=C(O)c4ccccc4S(=O)(=O)N3)cc2)cc1OC, O=C(Nc1ccc(-c2ccc(Cl)c(Cl)c2)cc1)C1=C(O)c2ccc(O)cc2S(=O)(=O)N1 is 180-fold lower in IC50: 32.2 µM for the first, 0.18 µM for the second.

For O=C(Nc1ccccc1CCc1ccc(Cl)c(Cl)c1)C1=C(O)c2ccccc2S(=O)(=O)C1, the IC50 was 1.68 µM.

biological target: T1, Prostaglandin E synthase; test: Inhibition of human mPGES1 in IL1-beta treated human FF cells assessed as blockade of PGH2 to PGE2 conversion after 50 mins by ELISA; assay type: cell-based; settings: not given
Method in brief: (§1)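 Human fetal fibroblasts in DMEM/15% FBS at 37 °C, 5% CO2; after 20–24 h, stimulated 20–24 h with 1 ng/mL IL-1β, washed, compound 50 min in serum-free DMEM, then 10 µM arachidonic acid 10 min. PGE2 by ELISA. For PGF2α, SnCl2 added after compound for 10 min before arachidonic acid. IC50 from duplicate data.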

COc1ccc2c(c1)C(O)=C(C(=O)Nc1ccc(-c3ccc(Cl)c(Cl)c3)cc1)NS2(=O)=O and O=C(Nc1ccc(-c2ccc(Cl)c(Cl)c2)cc1)C1=C(O)c2cc(O)ccc2S(=O)(=O)N1 are within 1.5-fold of each other in IC50: 1.29 µM for the first, 1.45 µM for the second.

Going from O=C(Nc1ccc(Nc2ccc(Cl)cc2)cc1)C1=C(O)c2ccccc2S(=O)(=O)N1 to O=C(Nc1ccc(-c2ccc(Cl)cc2Cl)cc1)C1=C(O)c2ccccc2S(=O)(=O)N1, the IC50 falls from 4.24 µM to under 0.76 µM.

Compared with CN1C(C(=O)Nc2ccc(-c3ccc(Cl)c(Cl)c3)cc2)=C(O)c2ccccc2S1(=O)=O, O=C(Nc1ccc(-c2ccc(Cl)c(Cl)c2)cc1)C1=C(O)c2ccccc2S(=O)(=O)N1 is 4.9-fold lower in IC50: 2.04 µM for the first, 0.42 µM for the second.

Compared with O=C(CNS(=O)(=O)c1ccccc1C(=O)O)Nc1ccc(-c2ccc(Cl)c(Cl)c2)cc1, Cc1ccc(-c2ccc(NC(=O)C3=C(O)c4ccccc4S(=O)(=O)N3)cc2)cc1C is lower in IC50: 37.6 µM for the first, under 0.75 µM for the second. The second is the more potent here.

First: O=C(Nc1ccc(-c2ccc(Cl)c(Cl)c2)nc1)C1=C(O)c2ccccc2S(=O)(=O)N1
Second: O=C(Nc1ccc(-c2ccccc2)cc1)C1=C(O)c2ccccc2S(=O)(=O)N1
The IC50 of the first is 9.8-fold lower: 0.69 µM for the first, 6.73 µM for the second.

With O=C(Nc1ccccc1CCc1ccc(Cl)c(Cl)c1)C1=C(O)c2ccccc2S(=O)(=O)C1 the IC50 was 3.4 µM.

biological target: T2, Prostaglandin G/H synthase 2 (Homo sapiens, UniProt P35354); test: Inhibition of human COX2 in IL1-beta treated human FF cells assessed as blockade of SnCl2-mediated PGH2 to PGF2alpha conversion after 50 mins by ELISA; assay type: cell-based; settings: not given; method in brief: as §1
T2 sequence (P35354 whole entry): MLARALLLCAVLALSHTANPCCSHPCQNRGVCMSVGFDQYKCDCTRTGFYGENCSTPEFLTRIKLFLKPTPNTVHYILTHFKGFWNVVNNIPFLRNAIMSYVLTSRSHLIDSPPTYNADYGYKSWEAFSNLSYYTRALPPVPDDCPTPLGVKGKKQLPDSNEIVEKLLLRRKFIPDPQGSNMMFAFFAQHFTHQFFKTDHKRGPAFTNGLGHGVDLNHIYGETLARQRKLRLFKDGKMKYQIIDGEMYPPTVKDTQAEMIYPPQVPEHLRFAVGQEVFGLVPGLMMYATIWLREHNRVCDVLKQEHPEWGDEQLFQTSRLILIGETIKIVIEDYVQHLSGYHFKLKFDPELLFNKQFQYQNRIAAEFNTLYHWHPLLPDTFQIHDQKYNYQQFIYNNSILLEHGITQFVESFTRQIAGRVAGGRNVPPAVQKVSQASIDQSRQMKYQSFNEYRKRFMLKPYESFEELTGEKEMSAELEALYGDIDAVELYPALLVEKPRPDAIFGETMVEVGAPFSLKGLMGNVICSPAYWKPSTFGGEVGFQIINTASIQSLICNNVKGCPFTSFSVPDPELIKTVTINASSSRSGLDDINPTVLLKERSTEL

COc1ccc2c(c1)C(O)=C(C(=O)Nc1ccc(-c3ccc(Cl)c(Cl)c3)cc1)NS2(=O)=O and O=C(Nc1ccc(-c2ccc(Cl)c(Cl)c2)cc1)C1=C(O)c2cc(O)ccc2S(=O)(=O)N1 cannot be ordered by IC50: over 100 µM for the first, over 100 µM for the second.

O=C(Nc1ccc(Nc2ccc(Cl)cc2)cc1)C1=C(O)c2ccccc2S(=O)(=O)N1 and O=C(Nc1ccc(-c2ccc(Cl)cc2Cl)cc1)C1=C(O)c2ccccc2S(=O)(=O)N1 cannot be ordered by IC50: over 100 µM for the first, over 74.8 µM for the second.

O=C(CNS(=O)(=O)c1ccccc1C(=O)O)Nc1ccc(-c2ccc(Cl)c(Cl)c2)cc1 and O=C(Nc1ccc(-c2ccc(Cl)c(Cl)c2)cc1)C1=C(O)c2ccccc2S(=O)(=O)N1 cannot be ordered by IC50: over 100 µM for the first, over 100 µM for the second.

First: O=C(Nc1ccc(-c2ccc(Cl)c(Cl)c2)nc1)C1=C(O)c2ccccc2S(=O)(=O)N1
Second: Cc1ccc(-c2ccc(NC(=O)C3=C(O)c4ccccc4S(=O)(=O)N3)cc2)cc1C
The IC50 of the first is lower: 33.7 µM for the first, over 57.7 µM for the second.

O=C(Nc1ccc(-c2ccccc2)cc1)C1=C(O)c2ccccc2S(=O)(=O)N1 and O=C(Nc1ccccc1CCc1ccc(Cl)c(Cl)c1)C1=C(O)c2ccccc2S(=O)(=O)C1 cannot be ordered by IC50: 92.6 µM for the first, over 90 µM for the second.

biological target: Prostaglandin G/H synthase 1 (Homo sapiens, UniProt P23219); test: Inhibition of human recombinant COX1; settings: not given
Sequence (P23219 whole entry): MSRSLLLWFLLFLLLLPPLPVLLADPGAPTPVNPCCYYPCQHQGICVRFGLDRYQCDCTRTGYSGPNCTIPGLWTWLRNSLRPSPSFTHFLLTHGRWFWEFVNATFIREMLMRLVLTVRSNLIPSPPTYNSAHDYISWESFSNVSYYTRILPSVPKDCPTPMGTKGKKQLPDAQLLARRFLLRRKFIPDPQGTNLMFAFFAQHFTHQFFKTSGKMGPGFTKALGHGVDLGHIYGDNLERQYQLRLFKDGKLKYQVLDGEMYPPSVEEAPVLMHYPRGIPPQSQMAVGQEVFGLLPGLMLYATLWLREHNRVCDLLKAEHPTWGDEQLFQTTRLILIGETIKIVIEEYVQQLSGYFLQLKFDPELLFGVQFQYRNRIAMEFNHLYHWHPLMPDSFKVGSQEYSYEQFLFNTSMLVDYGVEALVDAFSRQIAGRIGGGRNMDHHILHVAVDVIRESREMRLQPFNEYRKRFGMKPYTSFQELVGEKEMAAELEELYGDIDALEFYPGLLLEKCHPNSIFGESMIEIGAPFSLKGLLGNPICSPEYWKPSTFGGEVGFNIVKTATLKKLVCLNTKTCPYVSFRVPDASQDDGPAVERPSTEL

Work on O=C(Nc1ccc(-c2ccc(Cl)c(Cl)c2)cc1)C1=C(O)c2ccccc2S(=O)(=O)N1 yielded an IC50 of 118 µM.

biological target: T2, Prostaglandin G/H synthase 2; test: Inhibition of human recombinant COX2; settings: not given

Work on O=C(Nc1ccc(-c2ccc(Cl)c(Cl)c2)cc1)C1=C(O)c2ccccc2S(=O)(=O)N1 yielded an IC50 of 263 µM.

tested on: not listed separately; test: Aqueous solubility assessed as nitrogen content after 24 hrs; assay type: physicochemical; settings: not given
Method in brief: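 Test compound from 30 mM DMSO stock diluted into 50 mM sodium phosphate buffer at the indicated pH (final 2% DMSO). Shaken 24 h at room temperature (23–25 °C), vacuum filtered. Filtrate nitrogen measured by chemiluminescent nitrogen detection; concentration derived from nitrogen count in molecular formula, reported in µg/mL and µM.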

Compound O=C(Nc1ccc(-c2ccc(Cl)c(Cl)c2)cc1)C1=C(O)c2ccccc2S(=O)(=O)N1 has a solubility at 24 h of under 3 µM.

biological target: T1, Prostaglandin E synthase; test: Inhibition of human mPGES1 in IL-1-beta-stimulated human RASF cells assessed as blockade of PGH2 to PGE2 conversion after 50 mins by ELISA; assay type: cell-based; settings: not given
Method in brief: (§2)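 RA synovial fibroblasts cultured 3 days in DMEM/10% FBS, then 24 h with 1 ng/mL IL-1β in DMEM/1% FBS. Washed; compound (1% Me2SO final) 50 min, then 10 µM arachidonic acid 10 min at 37 °C. For PGF2α, 2 mg/mL SnCl2 added 40 min after compound. Prostanoids in conditioned media by ELISA.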

O=C(Nc1ccc(-c2ccc(Cl)c(Cl)c2)cc1)C1=C(O)c2ccccc2S(=O)(=O)N1 gave an IC50 of 0.5 µM.

biological target: T3, Prostacyclin synthase (Homo sapiens, UniProt Q16647); test: Inhibition of human prostacyclin synthase in IL-1-beta-stimulated human RASF cells assessed as PGF1alpha levels after 50 mins by ELISA; assay type: cell-based; settings: not given; method in brief: as §2
T3 sequence (Q16647 whole entry): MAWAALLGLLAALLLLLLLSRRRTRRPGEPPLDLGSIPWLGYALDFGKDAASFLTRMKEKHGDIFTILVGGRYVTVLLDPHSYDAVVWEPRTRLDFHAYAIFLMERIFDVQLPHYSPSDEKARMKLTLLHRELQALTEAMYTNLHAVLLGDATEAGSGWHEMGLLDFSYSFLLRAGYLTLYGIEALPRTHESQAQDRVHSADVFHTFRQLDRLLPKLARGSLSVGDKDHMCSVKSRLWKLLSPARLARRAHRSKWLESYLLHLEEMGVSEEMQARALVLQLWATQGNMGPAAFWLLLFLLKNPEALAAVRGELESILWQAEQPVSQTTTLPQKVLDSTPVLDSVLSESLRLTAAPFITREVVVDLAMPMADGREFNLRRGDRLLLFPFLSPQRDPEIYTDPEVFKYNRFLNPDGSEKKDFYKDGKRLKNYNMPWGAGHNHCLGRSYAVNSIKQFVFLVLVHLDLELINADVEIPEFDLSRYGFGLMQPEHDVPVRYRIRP

O=C(Nc1ccc(-c2ccc(Cl)c(Cl)c2)cc1)C1=C(O)c2ccccc2S(=O)(=O)N1 showed an IC50 of over 100 µM.

biological target: T2, Prostaglandin G/H synthase 2; test: Inhibition of human COX2 in IL-1-beta-stimulated human RASF cells assessed as PGF2alpha levels after 50 mins by ELISA; assay type: cell-based; settings: not given; method in brief: as §2

O=C(Nc1ccc(-c2ccc(Cl)c(Cl)c2)cc1)C1=C(O)c2ccccc2S(=O)(=O)N1 gave an IC50 of over 100 µM.

biological target: T4, Thromboxane-A synthase (Homo sapiens, UniProt P24557); test: Inhibition of human thromboxane A synthase in IL-1-beta-stimulated human RASF cells assessed as TXB2 levels after 50 mins by ELISA; assay type: cell-based; settings: not given
T4 sequence (P24557 whole entry): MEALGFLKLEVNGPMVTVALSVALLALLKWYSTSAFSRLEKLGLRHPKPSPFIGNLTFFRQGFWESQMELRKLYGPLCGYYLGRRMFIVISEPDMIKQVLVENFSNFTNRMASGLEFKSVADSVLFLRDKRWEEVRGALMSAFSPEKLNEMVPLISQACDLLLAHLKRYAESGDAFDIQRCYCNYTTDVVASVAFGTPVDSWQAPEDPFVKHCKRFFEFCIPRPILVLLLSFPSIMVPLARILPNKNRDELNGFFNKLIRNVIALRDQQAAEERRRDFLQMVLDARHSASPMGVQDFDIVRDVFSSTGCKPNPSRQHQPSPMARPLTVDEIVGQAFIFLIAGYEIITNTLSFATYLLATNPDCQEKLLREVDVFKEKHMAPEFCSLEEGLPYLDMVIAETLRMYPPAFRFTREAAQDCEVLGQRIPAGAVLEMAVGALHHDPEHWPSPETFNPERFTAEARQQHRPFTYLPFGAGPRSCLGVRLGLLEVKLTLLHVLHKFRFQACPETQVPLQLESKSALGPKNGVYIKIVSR

With O=C(Nc1ccc(-c2ccc(Cl)c(Cl)c2)cc1)C1=C(O)c2ccccc2S(=O)(=O)N1 the IC50 was over 100 µM.

biological target: T1, Prostaglandin E synthase; test: Inhibition of human mPGES1 in […] assessed as PGE2 level after 24 hrs by ELISA; assay type: tissue-based, Blood; settings: in the assay text read “by ELISA” for “after 24 hrs by ELISA”
Method in brief: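 Heparinized healthy-donor human whole blood (100 µL/well) mixed with 10⁵ 1483 head-and-neck carcinoma cells, compound 15 min at 37 °C, then 30 µM arachidonic acid 10 min. Centrifuged 930 g 10 min; plasma PGE2 by ELISA.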

For O=C(Nc1ccc(-c2ccc(Cl)c(Cl)c2)cc1)C1=C(O)c2ccccc2S(=O)(=O)N1, the IC50 was 5 µM.
